Data taken from ChEMBL document CHEMBL1147857, “A chromone analog inhibits TNF-alpha induced expression of cell adhesion molecules on human endothelial cells via blocking NF-kappaB activation” (Bioorg Med Chem, 2007).
Activity calls are given as the source filed them. The rule behind the calls is not given here.

Tests used:
HUVEC [1] = assay: Inhibition of TNF-alpha-induced ICAM1 expression in HUVEC cells at 90 ug/ml after 2 hrs by flow cytometry; format: functional; conditions: Homo sapiens
Method in brief: (§1)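 Flow cytometry: HUVECs were pretreated with compound for 2 h, then given TNF-α 10 ng/ml for 16 h (ICAM-1, VCAM-1) or 4 h (E-selectin). Cells were dislodged and stained with mAb (1.0 µg/10^6 cells, 30 min, 4 °C), then FITC goat anti-mouse IgG. Cells were fixed in 1% paraformaldehyde and 20,000 events acquired. Autofluorescence was subtracted and mean fluorescence intensity taken from three independent experiments.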

HUVEC [2] = assay: Inhibition of TNF-alpha-induced NF-kappaB activation in HUVEC after 2 hrs by […] mobility shift assay; format: functional, cell-based; conditions: Homo sapiens
Method in brief: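 HUVECs were pretreated with compound for 2 h, then given TNF-α 10 ng/ml for 30 min. Nuclear extract (10 µg) was incubated with 40–80 fmol of 32P-labelled NF-κB oligonucleotide in HEPES/NaCl/Tris buffer pH 7.5 with poly(dI-dC), 30 min at room temperature. Complexes were resolved on a 4% native gel and seen by autoradiography. Specificity was checked with excess unlabelled oligo.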

HUVEC [3] = assay: Blockade of TNF-alpha-induced p65 nuclear translocation in HUVEC cells after 2 hrs by Western blot; format: functional, cell-based; conditions: Homo sapiens
Method in brief: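 HUVECs (2 × 10^6) were pretreated with or without compound for 2 h, then given TNF-α 10 ng/ml for 30 min. Extracts ran on 8% SDS-PAGE and were blotted with anti-p65, with γ-tubulin as loading control. Detection used an HRP anti-rabbit secondary and DAB.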

Neutrophil [4] = assay: Inhibition of TNF-alpha-induced adhesion of neutrophils to endothelium at 90 ug/ml after 2 hrs by neutrophil adhesion assay; format: functional; conditions: Homo sapiens
Method in brief: (§2)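 Static adhesion: HUVEC monolayers were pretreated with compound for 2 h, then given TNF-α 10 ng/ml for 6 h. Neutrophils from healthy donor blood (dextran sedimentation, Ficoll-Hypaque, hypotonic lysis) were added at 6 × 10^4/well and left 1 h at 37 °C. Bound cells were measured with OPD/CTAB/aminotriazole substrate at A490. % inhibition was calculated as for the ELISA. Three independent experiments.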

HUVEC [5] = assay: Inhibition of TNF-alpha-induced ICAM1 expression in HUVEC cells at 90 ug/ml after 2 hrs by ELISA; format: functional; conditions: Homo sapiens
Method in brief: (§3)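 Cell-ELISA: HUVECs were pretreated with compound for 2 h, then given TNF-α 10 ng/ml for 16 h (ICAM-1, VCAM-1) or 4 h (E-selectin). Cells were fixed in 1% glutaraldehyde and blocked with 3% milk. Specific mAbs were applied overnight at 4 °C, then HRP goat anti-mouse, with OPD substrate at pH 4.5. The reaction was stopped with H2SO4 and A490 read. % inhibition = [1 − A490(compound)/A490(control)] × 100. Three independent experiments.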

HUVEC [6] = assay: Inhibition of TNF-alpha-induced E-selectin expression in HUVEC cells after 2 hrs by ELISA; format: functional, cell-based; conditions: Homo sapiens; method in brief: as §3
HUVEC [7] = assay: Inhibition of TNF-alpha-induced VCAM1 expression in HUVEC cells at 90 ug/ml after 2 hrs by flow cytometry; format: functional; conditions: Homo sapiens; method in brief: as §1
HUVEC [8] = assay: Inhibition of TNF-alpha-induced E-selectin expression in HUVEC cells at 90 ug/ml after 2 hrs by ELISA; format: functional; conditions: Homo sapiens; method in brief: as §3
HUVEC [9] = assay: Inhibition of TNF-alpha-induced VCAM1 expression in HUVEC cells at 90 ug/ml after 2 hrs by ELISA; format: functional; conditions: Homo sapiens; method in brief: as §3
HUVEC [10] = assay: Inhibition of TNF-alpha-induced ICAM1 expression in HUVEC cells after 2 hrs by ELISA; format: functional, cell-based; conditions: Homo sapiens; method in brief: as §3
HUVEC [11] = assay: Inhibition of TNF-alpha-induced E-selectin expression in HUVEC cells at 90 ug/ml after 2 hrs by flow cytometry; format: functional; conditions: Homo sapiens; method in brief: as §1
HUVEC [12] = assay: Inhibition of TNF-alpha-induced VCAM1 expression in HUVEC cells after 2 hrs by ELISA; format: functional, cell-based; conditions: Homo sapiens; method in brief: as §3
Liver microsomes [13] = assay: Inhibition of NADPH-catalyzed lipid peroxidation in Wistar rat liver microsome at 90 ug/ml after 10 mins; format: functional
Method in brief: (§4)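 Liver microsomes came from male Wistar rats of about 200 g. Each mix held microsomes (1 mg protein), 0.025 M Tris-HCl pH 7.5, 3 mM ADP and 0.15 mM FeCl3. Mixes were preincubated 10 min at 37 °C, then 10 min with compound in DMSO. Peroxidation was started with 0.5 mM NADPH and stopped with TCA/HCl/TBA. Samples were heated at 95 °C for 30 min and TBA-reactive substance read at 535 nm.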

Neutrophil [14] = assay: Inhibition of TNF-alpha-induced adhesion of neutrophils to endothelium after 2 hrs by neutrophil adhesion assay; format: functional, cell-based; conditions: Homo sapiens; method in brief: as §2
[15] = Cytotoxicity against HUVEC cells assessed as cell viability at 90 ug/ml after 24 hrs by MTT assay; format: cell-based; conditions: human, read-out: Activity
Method in brief: (§5)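 Primary HUVECs were isolated by mild trypsinization, grown in M-199 with 15% FCS and ECGF, and used at passages 3–4. Cells got compound or 0.25% DMSO vehicle for 24 h. MTT (5 mg/ml) was added for the final 4 h, formazan dissolved in DMSO, and A570 read. Trypan blue exclusion confirmed the result. Runs were done at least 3 times in triplicate wells.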

Liver microsomes [16] = assay: Inhibition of NADPH-catalyzed lipid peroxidation in Wistar rat liver microsome at 60 ug/ml after 10 mins; format: functional; method in brief: as §4
HUVEC [17] = assay: Inhibition of TNF-alpha-induced ICAM1 expression in HUVEC cells at 60 ug/ml after 2 hrs by ELISA; format: functional; conditions: Homo sapiens; method in brief: as §3
[18] = Cytotoxicity against HUVEC cells assessed as cell viability at 60 ug/ml after 24 hrs by MTT assay; format: cell-based; conditions: human, read-out: Activity; method in brief: as §5
Liver microsomes [19] = assay: Inhibition of NADPH-catalyzed lipid peroxidation in Wistar rat liver microsome at 100 ug/ml after 10 mins; format: functional; method in brief: as §4
HUVEC [20] = assay: Inhibition of TNF-alpha-induced ICAM1 expression in HUVEC cells at 100 ug/ml after 2 hrs by ELISA; format: functional; conditions: Homo sapiens; method in brief: as §3
[21] = Cytotoxicity against HUVEC cells assessed as cell viability at 100 ug/ml after 24 hrs by MTT assay; format: cell-based; conditions: human, read-out: Activity; method in brief: as §5
HUVEC [22] = assay: Inhibition of TNF-alpha-induced ICAM1 expression in HUVEC cells at 70 ug/ml after 2 hrs by ELISA; format: functional; conditions: Homo sapiens; method in brief: as §3
[23] = Cytotoxicity against HUVEC cells assessed as cell viability at 70 ug/ml after 24 hrs by MTT assay; format: cell-based; conditions: human, read-out: Activity; method in brief: as §5
Liver microsomes [24] = assay: Inhibition of NADPH-catalyzed lipid peroxidation in Wistar rat liver microsome at 70 ug/ml after 10 mins; format: functional; method in brief: as §4
Liver microsomes [25] = assay: Inhibition of NADPH-catalyzed lipid peroxidation in Wistar rat liver microsome at 80 ug/ml after 10 mins; format: functional; method in brief: as §4
HUVEC [26] = assay: Inhibition of TNF-alpha-induced ICAM1 expression in HUVEC cells at 80 ug/ml after 2 hrs by ELISA; format: functional; conditions: Homo sapiens; method in brief: as §3
[27] = Cytotoxicity against HUVEC cells assessed as cell viability at 80 ug/ml after 24 hrs by MTT assay; format: cell-based; conditions: human, read-out: Activity; method in brief: as §5
[28] = Cytotoxicity against HUVEC cells assessed as cell viability at 110 ug/ml after 24 hrs by MTT assay; format: cell-based; conditions: human, read-out: Activity; method in brief: as §5
Liver microsomes [29] = assay: Inhibition of NADPH-catalyzed lipid peroxidation in Wistar rat liver microsome at 110 ug/ml after 10 mins; format: functional; method in brief: as §4
HUVEC [30] = assay: Inhibition of TNF-alpha-induced ICAM1 expression in HUVEC cells at 110 ug/ml after 2 hrs by ELISA; format: functional; conditions: Homo sapiens; method in brief: as §3

Compound: CCOC(=O)/C=C/c1coc2ccccc2c1=O
- inhibition at 90 µg/mL (HUVEC [1]): 95%
- Activity (HUVEC [2]): Active
- Activity (HUVEC [3]): Active
- inhibition at 90 µg/mL (Neutrophil [4]): 65%
- inhibition at 90 µg/mL (HUVEC [5]): 90%
- Activity (HUVEC [6]): Dose-dependent effect
- inhibition at 90 µg/mL (HUVEC [7]): 95%
- inhibition at 90 µg/mL (HUVEC [8]): > 95%
- inhibition at 90 µg/mL (HUVEC [9]): > 95%
- IC50 (HUVEC [10]): 184 µM
- inhibition at 90 µg/mL (HUVEC [11]): 95%
- Activity (HUVEC [12]): Dose-dependent effect
- inhibition (Liver microsomes [13]): 52.9%
- Activity (Neutrophil [14]): Dose-dependent effect
- viability at 24 h, 90 ug/ml [15]: 96%

Compound: CC(C)OC(=O)/C=C/c1coc2cc(O)ccc2c1=O
- inhibition (Liver microsomes [16]): 26.2%
- inhibition at 60 µg/mL (HUVEC [17]): 52.5%
- IC50 (HUVEC [10]): 218 µM
- viability at 24 h, 60 ug/ml [18]: 96%

Compound: CCOC(=O)/C=C/c1coc2cc(O)ccc2c1=O
- inhibition at 90 µg/mL (HUVEC [5]): 68.2%
- IC50 (HUVEC [10]): 269 µM
- inhibition (Liver microsomes [13]): 32.3%
- viability at 24 h, 90 ug/ml [15]: 95%

Compound: C=CCOC(=O)/C=C/c1coc2cc(O)ccc2c1=O
- inhibition (Liver microsomes [19]): 13.3%
- inhibition at 100 µg/mL (HUVEC [20]): 55.2%
- IC50 (HUVEC [10]): 273 µM
- viability at 24 h, 100 ug/ml [21]: 97%

Compound: CC(C)OC(=O)/C=C/c1coc2ccccc2c1=O
- inhibition at 70 µg/mL (HUVEC [22]): 73.5%
- viability at 24 h, 70 ug/ml [23]: 98%
- IC50 (HUVEC [10]): 232 µM
- inhibition (Liver microsomes [24]): 50.8%

Compound: CCCOC(=O)/C=C/c1coc2ccccc2c1=O
- inhibition (Liver microsomes [25]): 42.5%
- IC50 (HUVEC [10]): 227 µM
- inhibition at 80 µg/mL (HUVEC [26]): 81.8%
- viability at 24 h, 80 ug/ml [27]: 97%

Compound: C=CCOC(=O)/C=C/c1coc2ccccc2c1=O
- inhibition at 90 µg/mL (HUVEC [5]): 64.5%
- IC50 (HUVEC [10]): 251 µM
- inhibition (Liver microsomes [13]): 43.4%
- viability at 24 h, 90 ug/ml [15]: 95%

Compound: O=c1ccoc2ccccc12 [CHROMONE]
- inhibition at 90 µg/mL (HUVEC [5]): 47.5%
- inhibition (Liver microsomes [13]): 25.4%
- viability at 24 h, 90 ug/ml [15]: 95%

Compound: CCCOC(=O)/C=C/c1coc2cc(O)ccc2c1=O
- viability at 24 h, 110 ug/ml [28]: 97%
- inhibition (Liver microsomes [29]): 39.8%
- IC50 (HUVEC [10]): 349 µM
- inhibition at 110 µg/mL (HUVEC [30]): 63.5%
